Active and inactive are the calls of the source. The calls are words filed in the database; no cut-off is given here.
Assays:
Hepatitis C virus [1] = assay: Antiviral activity against Hepatitis C virus isolate Con1 infected in human HuH-7 cells assessed as inhibition of viral RNA replication after 4 days by luciferase reporter gene assay; format: functional, Hepacivirus hominis; conditions: Con1, Huh-7, 96 h
Summary of the method: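 Genotype 1b Con1 subgenomic replicon cells (ET-lunet, 3,000 cells/well, firefly luciferase ET replicon; clone A, 1,500 cells/well) incubated 4 days with serially diluted compound. Replication read by luciferase luminescence and/or real-time RT-PCR.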

[2] = Cytotoxicity against HFF; format: cell-based; conditions: human, HFF cells
Hepatitis C virus [3] = assay: Antiviral activity against Hepatitis C virus genotype 1b harboring Ntat protein assessed as viral RNA level by quantitative real-time PCR; format: functional, organism-based, Hepacivirus hominis
[4] = Cytotoxicity against human HepG2 cells assessed as inhibition of mitochondrial DNA synthesis; format: cell-based
Summary of the method: (§1)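 HepG2 or CEM cells incubated 14 days with compound up to 100 μM, ddC as control. Medium and compound replenished on days 7 and 11. Mitochondrial COXII gene and nuclear rDNA measured by multiplex quantitative RT-PCR.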

[5] = Cytotoxicity against human HepG2 cells; format: cell-based
Summary of the method: (§2)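 Cells treated 8 days with compound serially diluted from 100 μM in DMSO-containing medium, gemcitabine (1 μM) or DMSO control. Viability by MTS-type tetrazolium assay, absorbance at 490 nm with medium-only blanks. Value derived by comparison with DMSO control wells.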

[6] = Cytotoxicity against human HepAD38 cells; format: cell-based
[7] = Cytotoxicity against human CEM cells; format: cell-based; conditions: CEM (CCRF-CEM) cells; summary of the method: as §2
[8] = Cytotoxicity against human HuH7 cells assessed as effect on cellular GAPDH RNA level after 8 days by quantitative real-time PCR; format: cell-based, Huh-7
Hepatitis C virus [9] = assay: Selectivity ratio of EC90 for Hepatitis C virus harboring NS5B polymerase S282T mutant gene to EC90 for Hepatitis C virus harboring wild-type NS5B polymerase; format: functional, Hepacivirus hominis
Summary of the method: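 Clone A genotype 1b (Con1) replicon cells, wild-type or S282T mutant (selected with 2′-C-methyladenosine). 1,500 cells/well, 4 days with serially diluted compound. HCV RNA by real-time RT-PCR; EC90 from dose–response.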

Hepatitis C virus [10] = assay: Antiviral activity against Hepatitis C virus assessed as log reduction in viral RNA at 0.1 uM after 3 weeks; format: functional, Hepacivirus hominis
Summary of the method: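 ET-lunet replicon cells seeded at 1 × 10^5/well without G418, treated at 0.1, 1 or 2 μM (final DMSO 0.5%). Passaged 1:3–1:4 every 3–4 days for 3 weeks with fresh compound. Then compound withdrawn and cells grown 3 more weeks in 0.25 mg/ml G418. HCV RNA by RT-PCR (ΔΔCt vs rRNA and DMSO controls, log change). Colonies fixed in formaldehyde and stained with crystal violet at 6 weeks.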

Influenza A virus = assay: Antiviral activity against Influenza A virus (A/Brisbane/59/2007 (H1N1)) infected in HFF by neutral red assay; format: functional, organism-based
Hepatitis C virus [11] = assay: Antiviral activity against Hepatitis C virus H77 harboring Htat protein assessed as viral RNA level by quantitative real-time PCR; format: functional, organism-based, Hepacivirus hominis; conditions: genotype 1a H77
CCRF-CEM = assay: Mitochondrial toxicity in human CEM cells assessed as effect on mitochondrial cytochrome c oxidase subunit 2 gene level up to 100 uM after 14 days by quantitative real-time PCR assay; format: cell-based; conditions: 336 h; summary of the method: as §1
Hepatitis C virus [12] = assay: Antiviral activity against Hepatitis C virus assessed as clearance of HCV from replicon cells at 2 uM; format: functional, organism-based; conditions: Hepacivirus hominis
Summary of the method: (§3)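 ET-lunet replicon cells, 1 × 10^5/well, no G418, with compound at 0.1, 1 or 2 μM (final DMSO 0.5%). Passaged 1:3 or 1:4 every 3–4 days for 3 weeks with fresh compound, then 3 more weeks with 0.25 mg/ml G418 and no inhibitor. HCV RNA by RT-PCR normalized to rRNA (ΔΔCt vs DMSO) at each passage. Crystal violet colony staining at 6 weeks.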

[13] = Cytotoxicity against human CEM cells assessed as effect on cellular GAPDH RNA level after 8 days by quantitative real-time PCR; format: cell-based; conditions: CEM (CCRF-CEM) cells
Hepatitis B virus = assay: Antiviral activity against Hepatitis B virus infected in human HepAD38 cells by quantitative real-time PCR; format: functional, organism-based
[14] = system: Human immunodeficiency virus; assay: Antiviral activity against HIV infected in human HeLaP4 cells by beta-galactosidase-based reporter gene assay; format: functional, organism-based; conditions: Human immunodeficiency virus 1, HeLaP4
Summary of the method: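 P4 cells (HeLa expressing CD4/CXCR4 with HIV-1 LTR-driven LacZ), 10,000 cells/well, incubated overnight at 37°C, 5% CO2. Compound added 4 h before infection with HIV NL4-3 (4 ng/well p24-equivalent) plus DEAE-dextran 20 μg/ml. Incubated further 40–42 h. Beta-galactosidase read by luminescence; percent inhibition versus no-drug wells.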

West Nile virus = assay: Antiviral activity against West Nile virus New York by neutral red assay; format: functional, organism-based
Yellow fever virus = assay: Antiviral activity against Yellow fever virus 17D by neutral red assay; format: functional
[15] = Cytotoxicity against human HepG2 cells assessed as effect on cellular GAPDH RNA level after 8 days by quantitative real-time PCR; format: cell-based
Hepatitis C virus [16] = assay: Antiviral activity against Hepatitis C virus assessed as inhibition of viral rebound at 1 uM after 3 weeks in presence of G418; format: functional, organism-based; conditions: Hepacivirus hominis; summary of the method: as §3
HepG2 = assay: Mitochondrial toxicity in human HepG2 cells assessed as effect on mitochondrial cytochrome c oxidase subunit 2 gene level up to 100 uM after 14 days by real-time PCR assay; format: cell-based; conditions: hepg2, 336 h; summary of the method: as §1
Hepatitis C virus [17] = assay: Antiviral activity against Hepatitis C virus harboring wild-type NS5B infected in human HuH7 cells by luciferase-based replicon assay; format: functional, Hepacivirus hominis; conditions: Huh-7
[18] = molecular target: T1, DNA-directed RNA polymerase II subunit RPB1 (Homo sapiens, UniProt P24928); assay: Inhibition of human RNA polymerase 2 assessed as synthesis of RNA products at 1 uM
Summary of the method: (§4)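 In vitro transcription by HeLa nuclear extract from CMV immediate-early promoter DNA. Mix: 400 μM ATP, CTP and UTP, 16 μM GTP, [α-32P]GTP, 3 mM MgCl2, in 20 mM HEPES pH 7.9 buffer with KCl, EDTA, DTT and glycerol. Inhibitor up to 1 mM. 30°C for 60 min. RNA purified, run on 6% sequencing gel and quantified by phosphorimager.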

[19] = Inhibition of Hepatitis C virus genotype 3a recombinant NS5B polymerase after 3 hrs by phosphor imaging; set-up: species or system Hepatitis C virus subtype 3a
Summary of the method: (§5)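 C-terminal Δ21-truncated NS5B: 1b Con1 and 2a JFH-1 expressed in E. coli; 3a and 4a cloned from patient serum. Mix: 1 μM each NTP, [α-32P]UTP, 20 ng/μl genotype 1b(−) IRES RNA template, 40 ng/μl enzyme, 1 mM MgCl2, 0.75 mM MnCl2, 2 mM DTT, 50 mM HEPES pH 7.5. Run at 27°C: 30 min (1b, 2a) or 3 h (3a, 4a). EDTA quench, products on membrane read by phosphorimager. Duplicates; IC50 calculated.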

Hepatitis C virus [20] = assay: Inhibition of Hepatitis C virus Con1 recombinant NS5B polymerase after 30 mins by phosphor imaging; set-up: species or system Hepacivirus hominis; conditions: Con1, 0.5 h; summary of the method: as §5
[21] = Inhibition of Hepatitis C virus genotype 4a recombinant NS5B polymerase after 3 hrs by phosphor imaging; set-up: species or system Hepatitis C virus subtype 4a; summary of the method: as §5
[22] = molecular target: T1, DNA-directed RNA polymerase II subunit RPB1; assay: Inhibition of human RNA polymerase 2; summary of the method: as §4

With `CC(C)OC(=O)[C@H](C)NP(=O)(OC[C@H]1O[C@@H](n2ccc(=O)[nH]c2=O)[C@](C)(F)[C@@H]1O)Oc1ccccc1` (stereo not given in full) the EC90 (Hepatitis C virus [1]) was 4.32 µM, the CC50 [2] was greater than 100 µM and the EC50 (Hepatitis C virus [3]) was 0.093 µM. For the same compound, the EC90 (Hepatitis C virus [3]) was 0.75 µM, the CC90 [4] was less than 3 µM and the CC90 [5] was 12.8 µM. For the same compound, the CC50 [6] was greater than 100 µM, the CC90 [7] was 28.5 µM and the CC50 at 192 h [8] was greater than 100 µM. The Selectivity ratio (Hepatitis C virus [9]) was 16.4, the FC (Hepatitis C virus [10]) was 0.58 and the EC50 (Influenza A virus) was greater than 100 µM. For the same compound, the EC50 (Hepatitis C virus [11]) was 0.43 µM, the EC90 (Hepatitis C virus [11]) was 1.22 µM and the Activity (CCRF-CEM) was “Non-toxic”. The Activity (Hepatitis C virus [12]) was “Active”, the CC50 at 192 h [13] was greater than 100 µM and the EC50 (Hepatitis B virus) was greater than 100 µM. It also gave an EC50 [14] greater than 100 µM, an EC50 (West Nile virus) greater than 100 µM and an EC50 (Yellow fever virus) greater than 100 µM. For the same compound, the CC50 at 192 h [15] was greater than 100 µM, the inhibition (Hepatitis C virus [16]) was “Active” and the Activity (HepG2) was “Non-toxic”. For the same compound, the EC90 (Hepatitis C virus [17]) was 0.45 µM.
With `C[C@@]1(F)[C@H](O)[C@@H](COP(=O)(O)OP(=O)(O)OP(=O)(O)O)O[C@H]1n1ccc(=O)[nH]c1=O` [GS-461203] the inhibition [18] was “Active”, the IC50 [19] was 0.7 µM and the IC50 (Hepatitis C virus [20]) was 1.6 µM. It also gave an IC50 [21] of 2.6 µM and an IC50 [22] greater than 500 µM.

From ChEMBL document CHEMBL1629705, “PSI-7851, a pronucleotide of beta-D-2'-deoxy-2'-fluoro-2'-C-methyluridine monophosphate, is a potent and pan-genotype inhibitor of hepatitis C virus replication” (Antimicrob Agents Chemother, 2010)
